This is an account of results in ChEMBL document CHEMBL3259614, “Design, synthesis, and structure-activity relationship studies of novel fused heterocycles-linked triazoles with good activity and water solubility” (J Med Chem, 2014).

≈ marks a conversion by molar mass, not a printed value.

The test system of the first test is Candida parapsilosis. Description: Antimicrobial activity against Candida parapsilosis 22019 after 24 hrs by serial dilution method. Type of test: functional. The note with it: Lodderomyces parapsilosis, 22019, 24 h. In outline: (§1)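 Broth serial dilution MIC in 96-well plates following NCCLS/CLSI methods. Compounds were dissolved in DMSO and serially diluted in growth medium, with incubation at 35 °C. […] C. parapsilosis 22019 served as the quality-control strain in each assay.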
In general, MIC refers to the smallest concentration in the dilution series that meets the test's criterion for growth inhibition. Higher therefore signals a less susceptible organism. Compound `Cc1ncc(-c2nc3c(s2)CN([C@H](C)[C@](O)(Cn2cncn2)c2ccc(F)cc2F)CC3)cn1` returned an MIC of 0.25 mg/L (≈ 0.517 µM).
Same read-out and setting: as for `COc1ncc(-c2nc3c(s2)CN([C@H](C)[C@](O)(Cn2cncn2)c2ccc(F)cc2F)CC3)cn1`, the figure is 0.25 mg/L (≈ 0.5 µM); as for `C[C@@H](N1CCc2sc(Br)cc2C1)[C@](O)(Cn1cncn1)c1ccc(F)cc1F`, 8 mg/L (≈ 17 µM).
Compound `C[C@@H](N1CCc2sc(-c3ccccc3)cc2C1)[C@](O)(Cn1cncn1)c1ccc(F)cc1F` yielded a minimum inhibitory concentration (MIC) of 8 mg/L (≈ 17.1 µM).
Still for that read-out and setting: as for `C[C@@H](N1CCc2sc(-c3ccc(F)cc3)cc2C1)[C@](O)(Cn1cncn1)c1ccc(F)cc1F`, the figure is 8 mg/L (≈ 16.5 µM); as for `C[C@@H](N1CCc2sc(-c3ccc(C(F)(F)F)cc3)cc2C1)[C@](O)(Cn1cncn1)c1ccc(F)cc1F`, 16 mg/L (≈ 29.9 µM); as for `C[C@@H](N1CCc2sc(-c3ccc(Cl)cc3)cc2C1)[C@](O)(Cn1cncn1)c1ccc(F)cc1F`, 16 mg/L (≈ 31.9 µM).

A further test concerns Candida albicans. Description: Antimicrobial activity against Candida albicans Y0109 after 24 hrs by serial dilution method. The class given is functional. As to conditions: Y0109, 24 h. In outline: as §1
`Cc1ncc(-c2nc3c(s2)CN([C@H](C)[C@](O)(Cn2cncn2)c2ccc(F)cc2F)CC3)cn1` displayed a minimal inhibitory concentration (MIC) of 0.0625 mg/L (≈ 0.129 µM).
Still for that read-out and setting: as for `COc1ncc(-c2nc3c(s2)CN([C@H](C)[C@](O)(Cn2cncn2)c2ccc(F)cc2F)CC3)cn1`, the figure is 0.125 mg/L (≈ 0.25 µM).
The same measure, in the same setting: as for `C[C@@H](N1CCc2sc(Br)cc2C1)[C@](O)(Cn1cncn1)c1ccc(F)cc1F`, the figure is 4 mg/L (≈ 8.52 µM); as for `C[C@@H](N1CCc2sc(-c3ccccc3)cc2C1)[C@](O)(Cn1cncn1)c1ccc(F)cc1F`, 8 mg/L (≈ 17.1 µM); as for `C[C@@H](N1CCc2sc(-c3ccc(F)cc3)cc2C1)[C@](O)(Cn1cncn1)c1ccc(F)cc1F`, 2 mg/L (≈ 4.13 µM).
The same measure, in the same setting: under `C[C@@H](N1CCc2sc(-c3ccc(C(F)(F)F)cc3)cc2C1)[C@](O)(Cn1cncn1)c1ccc(F)cc1F` stands 8 mg/L (≈ 15 µM); under `C[C@@H](N1CCc2sc(-c3ccc(Cl)cc3)cc2C1)[C@](O)(Cn1cncn1)c1ccc(F)cc1F`, 8 mg/L (≈ 16 µM).

Another test deals with Candida albicans. In words: Antimicrobial activity against Candida albicans SC5314 after 24 hrs by serial dilution method. Type of test: functional. As to conditions: SC5314, 24 h. In outline:
as §1
On to `Cc1ncc(-c2nc3c(s2)CN([C@H](C)[C@](O)(Cn2cncn2)c2ccc(F)cc2F)CC3)cn1`, for which the minimum inhibitory concentration (MIC) was 0.0625 mg/L (≈ 0.129 µM).
On the same count and under the same terms, under `COc1ncc(-c2nc3c(s2)CN([C@H](C)[C@](O)(Cn2cncn2)c2ccc(F)cc2F)CC3)cn1` stands 0.0625 mg/L (≈ 0.125 µM).
The same measure, in the same setting: as for `C[C@@H](N1CCc2sc(Br)cc2C1)[C@](O)(Cn1cncn1)c1ccc(F)cc1F`, the figure is 2 mg/L (≈ 4.26 µM); as for `C[C@@H](N1CCc2sc(-c3ccccc3)cc2C1)[C@](O)(Cn1cncn1)c1ccc(F)cc1F`, 1 mg/L (≈ 2.14 µM); as for `C[C@@H](N1CCc2sc(-c3ccc(F)cc3)cc2C1)[C@](O)(Cn1cncn1)c1ccc(F)cc1F`, 2 mg/L (≈ 4.13 µM).
Same read-out and setting: as for `C[C@@H](N1CCc2sc(-c3ccc(C(F)(F)F)cc3)cc2C1)[C@](O)(Cn1cncn1)c1ccc(F)cc1F`, the figure is 4 mg/L (≈ 7.48 µM).
`C[C@@H](N1CCc2sc(-c3ccc(Cl)cc3)cc2C1)[C@](O)(Cn1cncn1)c1ccc(F)cc1F` returned an MIC of 4 mg/L (≈ 7.98 µM).

In another test the test system is Aspergillus fumigatus. Description: Antimicrobial activity against Aspergillus fumigatus 7544 after 48 hrs by serial dilution method. Type of test: functional. The note with it: Aspergillus fumigatus, 7544, 48 h. In outline: as §1
`Cc1ncc(-c2nc3c(s2)CN([C@H](C)[C@](O)(Cn2cncn2)c2ccc(F)cc2F)CC3)cn1`: the MIC came to 16 mg/L (≈ 33.1 µM).
Same read-out and setting: as for `COc1ncc(-c2nc3c(s2)CN([C@H](C)[C@](O)(Cn2cncn2)c2ccc(F)cc2F)CC3)cn1`, the figure is 8 mg/L (≈ 16 µM).
On the same count and under the same terms, as for `C[C@@H](N1CCc2sc(Br)cc2C1)[C@](O)(Cn1cncn1)c1ccc(F)cc1F`, the figure is 64 mg/L (≈ 136 µM); as for `C[C@@H](N1CCc2sc(-c3ccccc3)cc2C1)[C@](O)(Cn1cncn1)c1ccc(F)cc1F`, 32 mg/L (≈ 68.6 µM).
Still for that read-out and setting: as for `C[C@@H](N1CCc2sc(-c3ccc(F)cc3)cc2C1)[C@](O)(Cn1cncn1)c1ccc(F)cc1F`, the figure is 64 mg/L (≈ 132 µM).
For the compound `C[C@@H](N1CCc2sc(-c3ccc(C(F)(F)F)cc3)cc2C1)[C@](O)(Cn1cncn1)c1ccc(F)cc1F`, it took 32 mg/L (≈ 59.9 µM) to inhibit growth (MIC).
Still for that read-out and setting: under `C[C@@H](N1CCc2sc(-c3ccc(Cl)cc3)cc2C1)[C@](O)(Cn1cncn1)c1ccc(F)cc1F` stands 32 mg/L (≈ 63.9 µM).

For the next test, the system named is Cryptococcus neoformans. In words: Antimicrobial activity against Cryptococcus neoformans 32609 after 72 hrs by serial dilution method. The class given is functional. As to conditions: Cryptococcus neoformans, 32609, 72 h. In outline:
as §1
As for `Cc1ncc(-c2nc3c(s2)CN([C@H](C)[C@](O)(Cn2cncn2)c2ccc(F)cc2F)CC3)cn1`, the MIC was found to be 0.25 mg/L (≈ 0.517 µM).
`COc1ncc(-c2nc3c(s2)CN([C@H](C)[C@](O)(Cn2cncn2)c2ccc(F)cc2F)CC3)cn1` showed a minimal inhibitory concentration (MIC) of 0.5 mg/L (≈ 1 µM).
On the same count and under the same terms, under `C[C@@H](N1CCc2sc(Br)cc2C1)[C@](O)(Cn1cncn1)c1ccc(F)cc1F` stands 2 mg/L (≈ 4.26 µM); under `C[C@@H](N1CCc2sc(-c3ccccc3)cc2C1)[C@](O)(Cn1cncn1)c1ccc(F)cc1F`, 2 mg/L (≈ 4.29 µM).
The same measure, in the same setting: as for `C[C@@H](N1CCc2sc(-c3ccc(F)cc3)cc2C1)[C@](O)(Cn1cncn1)c1ccc(F)cc1F`, the figure is 2 mg/L (≈ 4.13 µM).
Same read-out and setting: under `C[C@@H](N1CCc2sc(-c3ccc(C(F)(F)F)cc3)cc2C1)[C@](O)(Cn1cncn1)c1ccc(F)cc1F` stands 8 mg/L (≈ 15 µM); under `C[C@@H](N1CCc2sc(-c3ccc(Cl)cc3)cc2C1)[C@](O)(Cn1cncn1)c1ccc(F)cc1F`, 8 mg/L (≈ 16 µM).

In a further test the test system is Nakaseomyces glabratus. In words: Antimicrobial activity against Candida glabrata 537 after 24 hrs by serial dilution method. The class given is functional. The note with it: Nakaseomyces glabratus, 537, 24 h. In outline:
as §1
Compound `Cc1ncc(-c2nc3c(s2)CN([C@H](C)[C@](O)(Cn2cncn2)c2ccc(F)cc2F)CC3)cn1` came in with an MIC of 0.25 mg/L (≈ 0.517 µM).
In the case of `COc1ncc(-c2nc3c(s2)CN([C@H](C)[C@](O)(Cn2cncn2)c2ccc(F)cc2F)CC3)cn1`, the minimum inhibitory concentration (MIC) came out at 0.25 mg/L (≈ 0.5 µM).
Compound `C[C@@H](N1CCc2sc(Br)cc2C1)[C@](O)(Cn1cncn1)c1ccc(F)cc1F` registered a minimal inhibitory concentration (MIC) of 4 mg/L (≈ 8.52 µM).
Compound `C[C@@H](N1CCc2sc(-c3ccccc3)cc2C1)[C@](O)(Cn1cncn1)c1ccc(F)cc1F` had a minimum inhibitory concentration (MIC) of 4 mg/L (≈ 8.57 µM).
On to `C[C@@H](N1CCc2sc(-c3ccc(F)cc3)cc2C1)[C@](O)(Cn1cncn1)c1ccc(F)cc1F`, for which the lowest concentration to inhibit growth (MIC) was 4 mg/L (≈ 8.26 µM).
The same measure, in the same setting: under `C[C@@H](N1CCc2sc(-c3ccc(C(F)(F)F)cc3)cc2C1)[C@](O)(Cn1cncn1)c1ccc(F)cc1F` stands 16 mg/L (≈ 29.9 µM); under `C[C@@H](N1CCc2sc(-c3ccc(Cl)cc3)cc2C1)[C@](O)(Cn1cncn1)c1ccc(F)cc1F`, 16 mg/L (≈ 31.9 µM).
